Data on 31 compounds can be found in ChEMBL document CHEMBL3414524, “Synthesis, carbonic anhydrase inhibition and cytotoxic activity of novel chromone-based sulfonamide derivatives” (Eur J Med Chem, 2015).

For test [1], the system named is MCF7. Nature of the test: Cytotoxicity against human MCF7 cells after 72 hrs by sulforhodamine B assay. The settings on record: MCF7, 72 h. The test is classed as functional, cell-based. In outline: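 Cells in log phase were plated at 1000-2000 cells/well. After 24 h they were exposed to a range of concentrations for 72 h, then fixed with 10% TCA for 1 h at 4 °C. IC50 came from a Boltzmann sigmoidal nonlinear fit, as the mean of three separate experiments.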

Test [2] concerns A549. The experiment in a line: Cytotoxicity against human A549 cells after 72 hrs by sulforhodamine B assay. The test is classed as functional, cell-based. To be noted: A549, 72 h. In outline: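 Cells in log phase were plated at 1000-2000 cells/well. After 24 h they were exposed to a range of concentrations for 72 h, then fixed with 10% TCA for 1 h at 4 °C. Staining used 0.4% SRB in 1% acetic acid for 10 min at room temperature, with the dye solubilized in Tris-HCl and OD read at 564 nm. IC50 came from a Boltzmann sigmoidal nonlinear fit, as the mean of three separate experiments.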
Background: The SRB assay estimates cell density from bound dye.

The target of test [3] is Carbonic anhydrase 1 (Homo sapiens, UniProt P00915). The experiment in a line: Inhibition of human cytosolic form of carbonic anhydrase-1 assessed as CO2 hydration activity incubated for 15 mins prior to testing by stopped flow method.
Test [4] addresses Carbonic anhydrase 9 (Homo sapiens, UniProt Q16790). The experiment in a line: Inhibition of human membrane associated form of carbonic anhydrase-9 assessed as CO2 hydration activity incubated for 15 mins prior to testing by stopped flow method.
Test [5] has as its target Carbonic anhydrase 2 (Homo sapiens, UniProt P00918). The experiment in a line: Inhibition of human cytosolic form of carbonic anhydrase-2 assessed as CO2 hydration activity incubated for 15 mins prior to testing by stopped flow method.
Test [6] concerns the target Carbonic anhydrase 12 (Homo sapiens, UniProt O43570). The experiment in a line: Inhibition of human membrane associated form of carbonic anhydrase-12 assessed as CO2 hydration activity incubated for 15 mins prior to testing by stopped flow method.
Test [7] relates to A549. Nature of the test: Induction of apoptosis in human A549 cells assessed as viable cells at 0.5 uM after 24 hrs by annexin V-FITC/propidium iodide staining-based flow cytometric analysis (reference value: 96.06%). The test is classed as functional. To be noted: A549, 24 h, read-out: Activity. In outline:
(§1)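 Cells were seeded at 1 x 10^5 cells/ml and held 24 h at 37 °C in 5% CO2, then treated for a further 24 h. They were harvested with 0.25% trypsin, washed twice in Ca2+/Mg2+-free PBS and adjusted to 1 x 10^6 cells/ml. Staining with annexin V-FITC/PI ran 30 min in the dark at room temperature, in binding buffer, with flow cytometry within 1 h. Untreated cells served as control.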

Test [8] relates to MCF7. Nature of the test: Induction of apoptosis in human MCF7 cells assessed as late apoptotic cells at 0.72 uM after 24 hrs by annexin V-FITC/propidium iodide staining-based flow cytometric analysis (reference value: 0.01%). The test is classed as functional. The method, boiled down:
as §1
Background: In flow cytometry, cells or beads pass a laser one at a time.

For test [9], the system named is MCF7. The experiment in a line: Induction of apoptosis in human MCF7 cells assessed as early apoptotic cells at 0.72 uM after 24 hrs by annexin V-FITC/propidium iodide staining-based flow cytometric analysis relative to control. The test is classed as functional. In outline: as §1
Test [10] concerns MCF7. Nature of the test: Induction of apoptosis in human MCF7 cells assessed as viable cells at 0.72 uM after 24 hrs by annexin V-FITC/propidium iodide staining-based flow cytometric analysis (reference value: 98.41%). The test is classed as functional. To be noted: MCF7, 24 h, read-out: Activity. In outline: as §1
In test [11] the test system is A549. Nature of the test: Induction of apoptosis in human A549 cells assessed as late apoptotic cells at 0.5 uM after 24 hrs by annexin V-FITC/propidium iodide staining-based flow cytometric analysis relative to control. The test is classed as functional. The method, boiled down:
as §1

Test [12] relates to A549. Nature of the test: Induction of apoptosis in human A549 cells assessed as early apoptotic cells at 0.5 uM after 24 hrs by annexin V-FITC/propidium iodide staining-based flow cytometric analysis (reference value: 1.9%). The test is classed as functional. The method, boiled down: as §1
Test [13] deals with MCF7. Nature of the test: Induction of apoptosis in human MCF7 cells assessed as necrotic cells at 0.72 uM after 24 hrs by annexin V-FITC/propidium iodide staining-based flow cytometric analysis (reference value: 1.58%). The test is classed as functional. In outline:
as §1

Test [14] concerns A549. The experiment in a line: Induction of apoptosis in human A549 cells assessed as necrotic cells at 0.5 uM after 24 hrs by annexin V-FITC/propidium iodide staining-based flow cytometric analysis (reference value: 2.04%). The test is classed as functional. The method, boiled down:
as §1

A value given as a limit tells only on which side of the number the result lay.

Carbonic anhydrase 1, sequence (P00915 whole entry): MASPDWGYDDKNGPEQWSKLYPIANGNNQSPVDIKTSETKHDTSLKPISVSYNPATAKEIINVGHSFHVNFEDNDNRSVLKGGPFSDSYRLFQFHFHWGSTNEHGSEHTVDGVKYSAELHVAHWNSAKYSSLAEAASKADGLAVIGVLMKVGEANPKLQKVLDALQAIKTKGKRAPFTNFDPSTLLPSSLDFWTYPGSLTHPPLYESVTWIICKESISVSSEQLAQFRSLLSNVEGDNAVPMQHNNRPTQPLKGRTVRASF
Carbonic anhydrase 12, sequence (O43570 whole entry): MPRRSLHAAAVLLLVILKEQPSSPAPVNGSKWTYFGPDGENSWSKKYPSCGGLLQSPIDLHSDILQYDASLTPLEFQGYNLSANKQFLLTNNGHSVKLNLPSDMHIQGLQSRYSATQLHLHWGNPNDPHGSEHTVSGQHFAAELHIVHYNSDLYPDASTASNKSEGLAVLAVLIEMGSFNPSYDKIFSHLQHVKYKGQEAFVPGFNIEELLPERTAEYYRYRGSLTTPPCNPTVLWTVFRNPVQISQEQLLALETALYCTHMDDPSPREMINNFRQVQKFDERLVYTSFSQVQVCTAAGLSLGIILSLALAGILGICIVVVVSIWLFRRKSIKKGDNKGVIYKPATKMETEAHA

Broadly, the IC50 is the point on the concentration scale where inhibition reaches its midpoint. High values mean weaker potency, low ones greater potency. Take `O=C1N=C(Nc2ccc(S(=O)(=O)Nc3nccs3)cc2)S/C1=C/c1coc2ccccc2c1=O`: the IC50 in test [1] and in test [2] was more than 100 µM each time.

Regarding `O=c1c(CNc2ccc(S(=O)(=O)Nc3nccs3)cc2)coc2ccccc12`, the IC50 in [1] was determined as 58.6 µM; in test [2], 25.6 µM.

Usually Ki stands for a measure of affinity in units of concentration, obtained from inhibition or displacement. As for `CCOC1Oc2ccccc2C(=O)/C1=C/Nc1ccc(S(=O)(=O)Nc2cc(C)on2)cc1` (centres undefined), the Ki in test [3] was more than 10 µM; in [4], 0.0238 µM; in test [5], more than 10 µM. Also, the IC50 worked out at 25.8 µM in [1] and 57.2 µM in [2].

As for `O=C1/C(=C/c2coc3ccccc3c2=O)N=C(c2ccccc2)N1c1ccc(S(=O)(=O)Nc2ncccn2)cc1`, the IC50 in test [1] is more than 100 µM; in test [2], 40.5 µM.

With `O=c1c(CNc2ccc(S(=O)(=O)Nc3ncccn3)cc2)coc2ccccc12`, the IC50 is more than 100 µM in test [1] and 85.2 µM in [2].

Turning to `Cc1cc(C)nc(NS(=O)(=O)c2ccc(NC3=NC(=O)/C(=C\c4coc5ccccc5c4=O)S3)cc2)n1`, the IC50 in test [1] and in test [2] was more than 100 µM in each case.

On to `O=c1c(CNc2ccc(S(=O)(=O)Nc3ccccn3)cc2)coc2ccccc12`, for which the IC50 in [1] and in [2] was more than 100 µM throughout.

Turning to `CCOC1Oc2ccccc2C(=O)/C1=C/Nc1ccc(S(=O)(=O)Nc2ccccn2)cc1` (centres undefined), the Ki in test [3] was more than 10 µM; in test [4], 0.0209 µM; in test [6], 0.062 µM; in test [5] it was more than 10 µM. Further, the half-inhibitory concentration (IC50) in [1] came to 28.8 µM; in test [2] it was 39.1 µM.

Turning to `NS(=O)(=O)c1ccc(NC2=NC(=O)/C(=C\c3coc4ccccc4c3=O)S2)cc1`, the Ki in test [3] is 0.399 µM; in test [4], 0.0143 µM. Moreover, the IC50 in [1] amounted to 8.91 µM; in test [2], 2.23 µM.

`Cc1cc(C)nc(NS(=O)(=O)c2ccc(N3C(=O)/C(=C/c4coc5ccccc5c4=O)N=C3c3ccc(Cl)cc3)cc2)n1`: the results for the concentration for half-maximal inhibition (IC50) in [1] and in test [2] were 93.9 µM and 52.6 µM, respectively.

Turning to `O=C1/C(=C/c2coc3ccccc3c2=O)N=C(c2ccc(Cl)cc2)N1c1ccc(S(=O)(=O)Nc2ncccn2)cc1`, the IC50 in [1] was more than 100 µM; in test [2], 59 µM.

Regarding `NS(=O)(=O)c1ccc(NCc2coc3ccccc3c2=O)cc1`, in [7], the viability at 0.5 µM stood at 23.5%. Further, the Ki in test [4] turned out to be 0.0298 µM. For the same compound, the Activity in test [8] is reported as 0.72%; in test [9] it was 94.12%; in [11] it was 1.64%; in [12], 74.77%; in test [13], 0%; in [14] it was 0.06%. Besides, the viability at 0.72 µM in test [10] was 5.16%. Besides, the values for the IC50 in test [1] and in [2] were 0.72 µM and 0.5 µM, respectively.

Turning to `O=C1/C(=C/c2coc3ccccc3c2=O)N=C(c2ccccc2)N1c1ccc(S(=O)(=O)Nc2ccccn2)cc1`, the IC50 in [1] and in test [2] was more than 100 µM each time.

For `Cc1cc(NS(=O)(=O)c2ccc(N3C(=O)/C(=C/c4coc5ccccc5c4=O)N=C3c3ccccc3)cc2)no1`, the Ki was more than 10 µM in test [3] and 0.0252 µM in test [4]. For the same compound, the IC50 in [1] was 30 µM; in test [2] it was more than 100 µM.

Turning to `O=C1N=C(Nc2ccc(S(=O)(=O)Nc3ncccn3)cc2)S/C1=C/c1coc2ccccc2c1=O`, the Ki in [3] is more than 10 µM; in test [4] it was 0.0247 µM; in test [5], more than 10 µM. In addition, the figures for the IC50 in test [1] and in test [2] were 82.6 µM and more than 100 µM, respectively.

Regarding `CCOC1Oc2ccccc2C(=O)/C1=C/Nc1ccc(S(N)(=O)=O)cc1` (centres undefined), the IC50 in test [1] was 22.2 µM; in [2] it was 33.4 µM.

For `Cc1cc(C)nc(NS(=O)(=O)c2ccc(NCc3coc4ccccc4c3=O)cc2)n1`, the figures for the IC50 in test [1] and in [2] were 93.6 µM and 55.8 µM, respectively.

Turning to `COc1cccc2c1C(=O)c1c(O)c3c(c(O)c1C2=O)C[C@@](O)(C(=O)CO)C[C@@H]3O[C@H]1C[C@H](N)[C@H](O)[C@H](C)O1` [DOXORUBICIN], the IC50 in test [2] was determined as 26.8 µM.

`O=C1/C(=C/c2coc3ccccc3c2=O)N=C(c2ccc(Cl)cc2)N1c1ccc(S(=O)(=O)Nc2ccccn2)cc1`: the concentration for half-maximal inhibition (IC50) in test [1] and in [2] was more than 100 µM in each case.

As for `O=C1/C(=C/c2coc3ccccc3c2=O)N=C(c2ccccc2)N1c1ccc(S(=O)(=O)Nc2nccs2)cc1`, the IC50 in test [1] was 88.5 µM; in test [2], 88.4 µM.

Turning to `CCOC1Oc2ccccc2C(=O)/C1=C/Nc1ccc(S(=O)(=O)Nc2nc(C)cc(C)n2)cc1` (centres undefined), the Ki in [3] is more than 10 µM; in test [4] it was 0.0376 µM; in test [5] it was more than 10 µM. The results for the IC50 in [1] and in [2] were 45.6 µM and 36.4 µM, respectively.

Regarding `CCOC1Oc2ccccc2C(=O)/C1=C/Nc1ccc(S(=O)(=O)Nc2nccs2)cc1` (centres undefined), the figures for the Ki in test [3], in [4] and in test [5] were more than 10 µM, 0.0199 µM and more than 10 µM, respectively. Moreover, the figures for the IC50 in test [1] and in test [2] were 48.6 µM and more than 100 µM, respectively.

With `NS(=O)(=O)c1ccc(N2C(=O)/C(=C/c3coc4ccccc4c3=O)N=C2c2ccc(Cl)cc2)cc1`, the Ki in test [3] was more than 10 µM; in test [4], 0.0184 µM. For the same compound, the IC50 is 24.3 µM in test [1] and 13.8 µM in test [2].

On to `Cc1cc(NS(=O)(=O)c2ccc(NCc3coc4ccccc4c3=O)cc2)no1`, for which the results for the Ki in test [3], in test [4] and in test [5] were more than 10 µM, 0.0321 µM and more than 10 µM, respectively. The IC50 was 34.5 µM in test [1] and 59.7 µM in test [2].

Regarding `Cc1cc(C)nc(NS(=O)(=O)c2ccc(N3C(=O)/C(=C/c4coc5ccccc5c4=O)N=C3c3ccccc3)cc2)n1`, the IC50 was 99.7 µM in test [1] and 63.2 µM in test [2].

In the case of `Cc1cc(NS(=O)(=O)c2ccc(N3C(=O)/C(=C/c4coc5ccccc5c4=O)N=C3c3ccc(Cl)cc3)cc2)no1`, the IC50 in test [1] and in test [2] was more than 100 µM throughout.

Regarding `NS(=O)(=O)c1ccc(N2C(=O)/C(=C/c3coc4ccccc4c3=O)N=C2c2ccccc2)cc1`, the figures for the inhibition constant Ki in test [3] and in test [4] were 8 µM and 0.023 µM, respectively. Besides, the figures for the IC50 in test [1] and in [2] were 11.5 µM and 1.73 µM, respectively.

With `O=C1/C(=C/c2coc3ccccc3c2=O)N=C(c2ccc(Cl)cc2)N1c1ccc(S(=O)(=O)Nc2nccs2)cc1`, the IC50 in test [1] and in test [2] was more than 100 µM throughout.

As to `O=C1N=C(Nc2ccc(S(=O)(=O)Nc3ccccn3)cc2)S/C1=C/c1coc2ccccc2c1=O`, the Ki in [3] is more than 10 µM; in test [4] it was 0.0256 µM. Moreover, the values for the IC50 in test [1] and in test [2] were 47.1 µM and more than 100 µM, respectively.

`Cc1cc(NS(=O)(=O)c2ccc(NC3=NC(=O)/C(=C\c4coc5ccccc5c4=O)S3)cc2)no1`: the IC50 in [1] and in test [2] was more than 100 µM in each case.

For the compound `CCOC1Oc2ccccc2C(=O)/C1=C/Nc1ccc(S(=O)(=O)Nc2ncccn2)cc1` (centres undefined), the IC50 in test [1] is 30.1 µM; in test [2], more than 100 µM.
